pKi: −log10 of the molar value. Values belong to the compound of their own block, whether it stands above or below them.
Experiments:
[1] = tested on: NCI-H460; assay: Growth inhibition of human NCI-H460 cells after 48 hrs by sulforhodamine B assay; assay type: functional; conditions: NCI-H460, 48 h
Procedure, shortened: (§1)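 Yamori 39-line human cancer panel, NCI method with modifications. Cells plated in RPMI 1640 plus 5% FBS, attached overnight, then exposed 48 h to compound at 10^-8, 10^-7, 10^-6, 10^-5 and 10^-4 M. Sulforhodamine B staining read at 525 nm; % growth = 100[(T−T0)/(C−T0)] from duplicate-point averages, with T0 the time-zero absorbance. GI50 is the concentration giving 50.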

[2] = tested on: DMS-273; assay: Growth inhibition of human DMS273 cells after 48 hrs by sulforhodamine B assay; assay type: functional; conditions: DMS-273, 48 h; procedure, shortened: as §1
[3] = Growth inhibition of human HBC5 cells after 48 hrs by sulforhodamine B assay; assay type: functional; conditions: HBC5, 48 h; procedure, shortened: as §1
[4] = tested on: SNB-75; assay: Growth inhibition of human SNB75 cells after 48 hrs by sulforhodamine B assay; assay type: functional; conditions: SNB-75, 48 h; procedure, shortened: as §1
[5] = Octanol-water partition coefficient, log P of the compound by HPLC analysis; assay type: physicochemical
Procedure, shortened: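 log P was estimated from HPLC retention, with column dead time measured using unretained formamide.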

[6] = biological target: Protein kinase C delta type (Homo sapiens, UniProt Q05655); assay: Inhibition of [3H]PDBu binding to PKCdelta-C1A domain peptide (unknown origin)
Procedure, shortened: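 Competitive [3H]PDBu binding used 14 or 40 nM PKCδ C1 peptide and 20 nM [3H]PDBu (19.6 Ci/mmol), in 50 mM Tris-maleate (pH 7.4 at 4 °C) with 50 µg/mL phosphatidylserine, 3 mg/mL bovine γ-globulin and varied inhibitor concentrations. IC50 was taken as 50% inhibition of specific binding. Ki was derived by the Sharkey–Blumberg method.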

[7] = tested on: Human gammaherpesvirus 4; assay: Induction of EBV-early antigen expressed in human Raji cells at 10^-7 M after 48 hrs by immunofluorescence assay relative to control; assay type: organism-based; conditions: human gammaherpesvirus 4, raji, 0.1 µM
Procedure, shortened: (§2)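 Raji B-lymphoblastoid cells (5 × 10^5/mL) in RPMI 1640 with 10% FBS, with 4 mM sodium n-butyrate as synergist and test compound at 10^-7 or 10^-6 M (final DMSO 0.4%). Incubated 48 h at 37 °C under 5% CO2. Smears were stained by indirect immunofluorescence using NPC patient serum and FITC anti-human IgG. At least 500 cells counted; % EA-positive recorded; n = 3, SEM.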

[8] = tested on: Human gammaherpesvirus 4; assay: Induction of EBV-early antigen expressed in human Raji cells at 10^-6 M after 48 hrs by immunofluorescence assay relative to control; assay type: organism-based; conditions: human gammaherpesvirus 4, raji, 1 µM; procedure, shortened: as §2

Sequence of Protein kinase C delta type (Q05655 whole entry, the tested form may be a part): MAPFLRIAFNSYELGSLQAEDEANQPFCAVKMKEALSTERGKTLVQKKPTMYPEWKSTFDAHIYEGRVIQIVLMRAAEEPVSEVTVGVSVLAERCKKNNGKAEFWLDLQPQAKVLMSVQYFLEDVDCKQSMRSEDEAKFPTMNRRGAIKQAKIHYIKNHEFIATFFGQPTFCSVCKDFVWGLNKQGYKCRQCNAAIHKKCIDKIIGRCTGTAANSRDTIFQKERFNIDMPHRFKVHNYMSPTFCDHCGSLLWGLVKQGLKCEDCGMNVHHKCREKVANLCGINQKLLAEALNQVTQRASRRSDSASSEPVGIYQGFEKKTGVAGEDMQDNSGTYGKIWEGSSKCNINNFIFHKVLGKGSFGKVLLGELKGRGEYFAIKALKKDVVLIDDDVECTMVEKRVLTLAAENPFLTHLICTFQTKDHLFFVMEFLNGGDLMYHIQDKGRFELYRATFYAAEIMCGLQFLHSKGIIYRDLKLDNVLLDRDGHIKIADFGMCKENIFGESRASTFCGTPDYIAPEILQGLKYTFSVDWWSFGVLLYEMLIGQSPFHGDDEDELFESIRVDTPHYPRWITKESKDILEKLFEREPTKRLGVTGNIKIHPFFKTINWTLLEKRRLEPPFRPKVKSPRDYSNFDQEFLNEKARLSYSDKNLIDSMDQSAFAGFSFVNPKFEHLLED

SMILES: CC1(C)CC[C@@H]2CC(=O)O[C@@H](CO)CC(=O)O[C@@H]3C[C@@H](CCCCc4cccc(O)c4)O[C@@]1(C3)O2
- GI50 [1]: 2.51 µM
- GI50 [2]: 12.6 µM
- GI50 [3]: 17.4 µM
- GI50 [4]: 15.8 µM

SMILES: CO[C@@H](CC[C@H](C)[C@H]1O[C@@]23C[C@H](OC(=O)C[C@H]([C@@H](C)O)OC(=O)C[C@](O)(O2)[C@H](C)CC3(C)C)[C@@H]1C)c1cc(O)ccc1Br [APLYSIATOXIN]
- logP [5]: 5.4

SMILES: CO[C@@H](CC[C@H](C)[C@H]1O[C@@]23C[C@H](OC(=O)C[C@H]([C@@H](C)O)OC(=O)C[C@](O)(O2)[C@H](C)CC3(C)C)[C@@H]1C)c1cccc(O)c1 [DEBROMOAPLYSIATOXIN]
- pKi [6]: 8.01

SMILES: CCCCCCCCCCCCCC(=O)O[C@@H]1[C@@H](C)[C@@]2(O)[C@@H](C=C(CO)C[C@]3(O)C(=O)C(C)=C[C@@H]23)[C@@H]2C(C)(C)[C@]12OC(C)=O [PHORBOL MYRISTATE ACETATE]
- Activity [7]: 29.4%
- Activity [8]: 31.5%

- pKi [6]: 7.66
SMILES: C[C@H]1[C@@H]2C[C@@]3(O[C@H](CCC3(C)C)CC(=O)O[C@@H](CO)CC(=O)O2)O[C@@H]1CCCCc1cccc(O)c1

— ChEMBL document CHEMBL2380295, “Structure-activity studies on the side chain of a simplified analog of aplysiatoxin (aplog-1) with anti-proliferative activity” (Bioorg Med Chem, 2013)
